In brackets after ≈: the same amount, converted by molar mass. Activity calls are given as the source filed them. No cut-off for these calls is given here.
Experiments:
[1] = system: Pseudomonas aeruginosa; test: Antibacterial activity against Pseudomonas aeruginosa CCM 1961 at 500 micromol/L after 24 to 48 hrs by broth microdilution method; type: functional, organism-based
Procedure, shortened: (§1)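 Broth microdilution in Mueller–Hinton broth, compounds dissolved in DMSO, tested over a dilution series from 500 downward. MIC taken as ≥95% growth reduction (IC95) versus drug-free control. Benzylpenicillin comparator. Readings at 24 and 48 h.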

[2] = system: Candida albicans; test: Antifungal activity against Candida albicans ATCC 44859 after 24 hrs by broth microdilution method; type: functional; details: ATCC 44859, 24 h
Procedure, shortened: (§2)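 Broth microdilution in RPMI 1640 with glutamine, fluconazole as reference. For yeasts, MIC is ≥80% growth reduction (IC80) versus control. For filamentous fungi, the value is expressed as IC50. Readings at 24 and 48 h.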

[3] = system: Klebsiella pneumoniae; test: Antibacterial activity against ESBL-positive Klebsiella pneumoniae J 14368/08 at 500 micromol/L after 24 to 48 hrs by broth microdilution method; type: functional, organism-based; procedure, shortened: as §1
[4] = system: Mycobacterium tuberculosis; test: Antimycobacterial activity against Mycobacterium tuberculosis H37Rv My 331/88 after 21 days; type: functional; details: H37Rv My 331/88, 504 h
Procedure, shortened: (§3)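 Micromethod MIC in Šula's semisynthetic medium at 37 °C. Compounds added in DMSO at 1000 down to 0.032 µmol/L. Isoniazid standard in sterile water at 0.5–250 µmol/L. Inocula: H37Rv 10^3, M. avium 10^5, M. kansasii 10^4. Read at 14 and 21 d, plus 7 d for M. kansasii.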

[5] = system: Mycobacterium tuberculosis; test: Antimycobacterial activity against Mycobacterium tuberculosis H37Rv My 331/88 after 14 days; type: functional; details: H37Rv My 331/88, 336 h; procedure, shortened: as §3
[6] = system: Staphylococcus epidermidis; test: Antibacterial activity against Staphylococcus epidermidis H 6966/08 after 24 hrs by broth microdilution method; type: functional; details: H 6966/08, 24 h; procedure, shortened: as §1
[7] = system: HepG2; test: Cytotoxicity against human HepG2 cells after 24 hrs by CellTiter assay; type: cell-based; details: HepG2, 24 h
Procedure, shortened: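 HepG2 cells (passage 27–33) in MEM with 10% FBS, L-glutamine and NEAA, seeded at 1×10^4 per well. Treated next day with compounds at 0.1–100 µM (or 0.1–25 µmol/L), triplicates, <1% DMSO, for 24 h at 37 °C, 5% CO2. MTS reagent added for 2 h, absorbance read at 490 nm. IC50 taken against untreated (100%) and 10% DMSO (0%) controls.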

[8] = system: Aspergillus fumigatus; test: Antifungal activity against Aspergillus fumigatus 231 after 48 hrs by broth microdilution method; type: functional; details: Aspergillus fumigatus, 231, 48 h; procedure, shortened: as §2
[9] = system: Escherichia coli; test: Antibacterial activity against Escherichia coli CCM 4517 at 500 micromol/L after 24 to 48 hrs by broth microdilution method; type: functional, organism-based; procedure, shortened: as §1
[10] = system: Aspergillus fumigatus; test: Antifungal activity against Aspergillus fumigatus 231 after 24 hrs by broth microdilution method; type: functional; details: Aspergillus fumigatus, 231, 24 h; procedure, shortened: as §2
[11] = system: Trichosporon asahii; test: Antifungal activity against Trichosporon asahii 1188 after 24 hrs by broth microdilution method; type: functional; details: Trichosporon asahii, 1188, 24 h; procedure, shortened: as §2
[12] = system: Mycobacterium avium; test: Antimycobacterial activity against isoniazid, rifampicin, ethambutol and ofloxacin-resistant Mycobacterium avium My 330/88 after 14 days; type: functional; details: My 330/88, 336 h; procedure, shortened: as §3
[13] = system: Staphylococcus aureus; test: Antibacterial activity against methicillin-resistant Staphylococcus aureus H 5996/08 after 24 hrs by broth microdilution method; type: functional; details: H 5996/08, 24 h; procedure, shortened: as §1
[14] = system: Staphylococcus epidermidis; test: Antibacterial activity against Staphylococcus epidermidis H 6966/08 after 48 hrs by broth microdilution method; type: functional; details: H 6966/08, 48 h; procedure, shortened: as §1
[15] = system: Staphylococcus aureus; test: Antibacterial activity against methicillin-resistant Staphylococcus aureus H 5996/08 after 48 hrs by broth microdilution method; type: functional; details: H 5996/08, 48 h; procedure, shortened: as §1
[16] = system: Mycobacterium kansasii; test: Antimycobacterial activity against Mycobacterium kansasii My 235/80 after 14 days; type: functional; details: My 235/80, 336 h; procedure, shortened: as §3
[17] = system: Mycobacterium kansasii; test: Antimycobacterial activity against Mycobacterium kansasii 6509/96 after 21 days; type: functional; details: 6509/96, 504 h; procedure, shortened: as §3
[18] = system: Staphylococcus aureus; test: Antibacterial activity against Staphylococcus aureus CCM 4516/08 after 48 hrs by broth microdilution method; type: functional; details: CCM 4516/08, 48 h; procedure, shortened: as §1
[19] = system: Trichophyton mentagrophytes; test: Antifungal activity against Trichophyton mentagrophytes 445 after 72 hrs by broth microdilution method; type: functional; details: Trichophyton mentagrophytes, 445, 72 h
Procedure, shortened: (§4)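 Filamentous dermatophyte tested by broth microdilution in RPMI 1640 with glutamine, fluconazole as reference. Value expressed as IC50 relative to growth control. Read at 72 and 120 h.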

[20] = system: Candida tropicalis; test: Antifungal activity against Candida tropicalis 156 at 500 micromol/L after 24 to 48 hrs by broth microdilution method; type: functional, organism-based; procedure, shortened: as §2
[21] = system: Mycobacterium kansasii; test: Antimycobacterial activity against Mycobacterium kansasii My 235/80 after 7 days; type: functional; details: My 235/80, 168 h; procedure, shortened: as §3
[22] = system: Staphylococcus aureus; test: Antibacterial activity against Staphylococcus aureus CCM 4516/08 after 24 hrs by broth microdilution method; type: functional; details: CCM 4516/08, 24 h; procedure, shortened: as §1
[23] = system: Trichophyton mentagrophytes; test: Antifungal activity against Trichophyton mentagrophytes 445 after 120 hrs by broth microdilution method; type: functional; details: Trichophyton mentagrophytes, 445, 120 h; procedure, shortened: as §4
[24] = system: Lichtheimia corymbifera; test: Antifungal activity against Absidia corymbifera 272 after 24 hrs by broth microdilution method; type: functional; details: Lichtheimia corymbifera, 272, 24 h; procedure, shortened: as §2
[25] = system: Enterococcus sp.; test: Antibacterial activity against Enterococcus sp. J 14365/08 at 500 micromol/L after 24 to 48 hrs by broth microdilution method; type: functional, organism-based; procedure, shortened: as §1
[26] = system: Klebsiella pneumoniae; test: Antibacterial activity against Klebsiella pneumoniae D 11750/08 at 500 micromol/L after 24 to 48 hrs by broth microdilution method; type: functional, organism-based; procedure, shortened: as §1
[27] = system: Mycobacterium avium; test: Antimycobacterial activity against isoniazid, rifampicin, ethambutol and ofloxacin-resistant Mycobacterium avium My 330/88 after 21 days; type: functional; details: My 330/88, 504 h; procedure, shortened: as §3
[28] = system: Mycobacterium kansasii; test: Antimycobacterial activity against Mycobacterium kansasii 6509/96 after 7 days; type: functional; details: 6509/96, 168 h; procedure, shortened: as §3
[29] = system: Pichia kudriavzevii; test: Antifungal activity against Candida krusei E28 after 48 hrs by broth microdilution method; type: functional; details: E28, 48 h; procedure, shortened: as §2
[30] = system: Trichosporon asahii; test: Antifungal activity against Trichosporon asahii 1188 after 48 hrs by broth microdilution method; type: functional; details: Trichosporon asahii, 1188, 48 h; procedure, shortened: as §2
[31] = system: Candida albicans; test: Antifungal activity against Candida albicans ATCC 44859 after 48 hrs by broth microdilution method; type: functional; details: ATCC 44859, 48 h; procedure, shortened: as §2
[32] = system: Mycobacterium kansasii; test: Antimycobacterial activity against Mycobacterium kansasii My 235/80 after 21 days; type: functional; details: My 235/80, 504 h; procedure, shortened: as §3
[33] = system: Pichia kudriavzevii; test: Antifungal activity against Candida krusei E28 after 24 hrs by broth microdilution method; type: functional; details: E28, 24 h; procedure, shortened: as §2
[34] = system: Lichtheimia corymbifera; test: Antifungal activity against Absidia corymbifera 272 after 48 hrs by broth microdilution method; type: functional; details: Lichtheimia corymbifera, 272, 48 h; procedure, shortened: as §2
[35] = system: Nakaseomyces glabratus; test: Antifungal activity against Candida glabrata 20/I at 500 micromol/L after 24 to 48 hrs by broth microdilution method; type: functional, organism-based; procedure, shortened: as §2
[36] = system: Mycobacterium kansasii; test: Antimycobacterial activity against Mycobacterium kansasii 6509/96 after 14 days; type: functional; details: 6509/96, 336 h; procedure, shortened: as §3

CCOP(=O)(OCC)Oc1ccc(Br)cc1C(=O)Nc1cccc(Br)c1
Activity [1]: inactive | MIC80 [2]: > 500 µM | Activity [3]: inactive | MIC [4]: 2 µM (≈ 1.01 µg/mL) | MIC [5]: 2 µM (≈ 1.01 µg/mL) | MIC95 [6]: 31.2 µM (≈ 15.8 µg/mL) | IC50 [7]: 4.41 µM | MIC50 [8]: > 500 µM | Activity [9]: inactive | MIC50 [10]: > 500 µM | MIC80 [11]: > 500 µM | MIC [12]: 16 µM (≈ 8.11 µg/mL) | MIC95 [13]: 31.2 µM (≈ 15.8 µg/mL) | MIC95 [14]: 250 µM (≈ 127 µg/mL) | MIC95 [15]: 250 µM (≈ 127 µg/mL) | MIC [16]: 8 µM (≈ 4.06 µg/mL) | MIC [17]: 8 µM (≈ 4.06 µg/mL) | MIC95 [18]: 250 µM (≈ 127 µg/mL) | MIC50 [19]: > 500 µM | Activity [20]: inactive | MIC [21]: 4 µM (≈ 2.03 µg/mL) | MIC95 [22]: 31.2 µM (≈ 15.8 µg/mL) | MIC50 [23]: > 500 µM | MIC50 [24]: > 500 µM | Activity [25]: inactive | Activity [26]: inactive | MIC [27]: 16 µM (≈ 8.11 µg/mL) | MIC [28]: 4 µM (≈ 2.03 µg/mL) | MIC80 [29]: > 500 µM | MIC80 [30]: > 500 µM | MIC80 [31]: > 500 µM | MIC [32]: 8 µM (≈ 4.06 µg/mL) | MIC80 [33]: > 500 µM | MIC50 [34]: > 500 µM | Activity [35]: inactive | MIC [36]: 8 µM (≈ 4.06 µg/mL)

From ChEMBL document CHEMBL3102784, “Salicylanilide diethyl phosphates: synthesis, antimicrobial activity and cytotoxicity” (Bioorg Med Chem, 2014)
